This note sets out measurements from ChEMBL document CHEMBL4393666, “Synthesis and Anti-HCV Activities of 4'-Fluoro-2'-Substituted Uridine Triphosphates and Nucleotide Prodrugs: Discovery of 4'-Fluoro-2'- C-methyluridine 5'-Phosphoramidate Prodrug (AL-335) for the Treatment of Hepatitis C Infection” (J Med Chem, 2019).

A value given as a limit tells only on which side of the number the result lay.

Data set [1] can be described thus: Cytotoxicity against human HuH7 cells infected with HCV con1 subgenomic replicon assessed as reduction in cell viability measured after 3 days by CellTiter-blue cell viability assay. It is filed as cell-based, Huh-7. In outline:
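Con1 replicon Huh-7 cells treated as for the replicon assay (DMEM, 2% FBS, 0.5% DMSO, no G418, 37°C) for 3 days. Viability by CellTiter-Blue; CC50 by curve fitting.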
On the technique in general: In antiviral work, replicon cells carry a viral genome segment that copies itself.

The nature of data set [2]: Drug metabolism in Beagle dog liver assessed as 2a-TP level at 9.87 mg/kg, po administered as single dose measured at 12 hrs by LC-MS/MS analysis. It is filed as ADME, organism-based, Canis lupus familiaris. The following applies: in vivo. In outline: (§1)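 Male non-naïve beagle dogs fasted overnight, single oral dose of 9.87 mg/kg (5 mg/kg parent nucleoside equivalent) as a solution in 40% PEG400/water. Liver extracts analysed for NTP by LC-MS/MS against liver-homogenate calibrants. N=2 at 4 h, N=3 at 12 and 24 h.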

The subject of data set [3] is Hepatitis C virus. As to the kind of experiment: Antiviral activity against HCV genotype 1a H77 expressing NS5B measured after 3 days by bright-glo luciferase reporter gene assay. It is filed as functional, organism-based, Hepacivirus hominis. The settings on record: subtype 1a H77, 72 h. In outline: (§2)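 Chimeric replicons carrying the NS5B of each genotype (1a H77, 1b Con1, 2b ADQ73660, 3a NZL1, 4a ABD75829). Firefly luciferase is driven by the poliovirus IRES and the HCV nonstructural genes by the EMCV IRES. Transiently transfected into Lunet cells, 10,000 cells/well. 3-fold serial dilutions, 0.5% DMSO final, 3 days. Read-out: firefly luciferase (Bright-Glo).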

Data set [4] is described as follows: Cytotoxicity against human HuH7 cells treated for 8 days measured post-last dose by Celltiter-glo luminescent assay. It is filed as cell-based, Huh-7. In outline: (§3)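 Cells at 1×10^5/well on collagen I, first kept 8 days in recommended medium without drug. Then compound exposure for 8 days, refed every other day. Viability by CellTiter-Glo luminescence; CC50 by curve fitting.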
For orientation: In ATP-based viability assays light output follows the ATP content of the culture.

Data set [5] concerns Hepatitis C virus. The data set can be described thus: Antiviral activity against HCV genotype 1 infected in human assessed as reduction in viral infection at 800 mg, qd measured after 6 weeks in presence of odalasvir/simeprevir relative to control. It is filed as functional, Hepacivirus hominis. On the set-up: scale not given: the % may be the effect or the level left.
The test system of data set [6] is Hepatitis C virus. As to the kind of experiment: Antiviral activity against HCV genotype 2b subgenomic replicon expressing NS5B measured after 3 days by bright-glo luciferase reporter gene assay. It is filed as functional, organism-based, Hepacivirus hominis. The settings on record: subtype 2b, 72 h. In outline: as §2
In data set [7] the test system is Hepatitis C virus. The data set can be described thus: Antiviral activity against HCV genotype 1b con1 subgenomic replicon expressing NS5B measured after 3 days by bright-glo luciferase reporter gene assay. It is filed as functional, organism-based, Hepacivirus hominis. The settings on record: subtype 1b con1, 72 h. In outline: as §2
A short description of data set [8]: Drug metabolism in human hepatocytes assessed as 2a-TP formation per million cells at 50 uM after 24 hrs by LC-MS/MS analysis. In kind it is ADME, cell-based, Hepatocyte. In outline: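 Primary human hepatocytes, 1.5-2 million cells/well, in Williams E medium, acclimated >18 h. Incubated with compound at 50 μM extracellular for 24 h at 37°C, 5% CO2. Washed with cold saline, methanol/water lysis, NTP measured by LC-MS/MS per million cells.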

A short description of data set [9]: Drug metabolism in Beagle dog liver assessed as 2a-TP level at 9.87 mg/kg, po administered as single dose measured at 24 hrs by LC-MS/MS analysis. In kind it is ADME, organism-based, Canis lupus familiaris. The following applies: in vivo. In outline: as §1
Data set [10] can be described thus: Drug metabolism in human primary hepatocytes assessed as 2a-TP formation after 24 hrs by LC-MS/MS analysis.
A short description of data set [11]: Cytotoxicity against human HeLa cells treated for 8 days measured post-last dose by Celltiter-glo luminescent assay. It is filed as cell-based. In outline:
as §3

Data set [12] deals with Hepatitis C virus. The data set can be described thus: Antiviral activity against HCV genotype 4a subgenomic replicon expressing NS5B measured after 3 days by bright-glo luciferase reporter gene assay. In kind it is functional, organism-based, Hepacivirus hominis. The settings on record: subtype 4a, 72 h. In outline:
as §2

A short description of data set [13]: Drug metabolism in Beagle dog liver assessed as 2a-TP level at 9.87 mg/kg, po administered as single dose measured at 4 hrs by LC-MS/MS analysis. In kind it is ADME, organism-based, Canis lupus familiaris. The following applies: in vivo. In outline: as §1
The nature of data set [14]: Cytotoxicity against human MT4 cells treated for 8 days measured post-last dose by Celltiter-glo luminescent assay. It is filed as cell-based. In outline:
as §3

The test system of data set [15] is Hepatitis C virus. As to the kind of experiment: Antiviral activity against HCV genotype 3a NZL1 subgenomic replicon expressing NS5B measured after 3 days by bright-glo luciferase reporter gene assay. In kind it is functional, organism-based, Hepacivirus hominis. The following applies: subtype 3a NZL1, 72 h. In outline: as §2
In data set [16] the test system is Hepatitis C virus. As to the kind of experiment: Antiviral activity against HCV con1 subgenomic replicon infected in human HuH7 cells assessed as reduction in viral RNA replication by qRT-PCR analysis. In kind it is functional, organism-based, Hepacivirus hominis. The settings on record: isolate Con1, Huh-7. In outline: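 Con1 subgenomic replicon Huh-7 cells (neomycin selection, kept in DMEM/10% FBS with 0.25 mg/ml G418) treated with compounds in DMEM, 2% FBS, 0.5% DMSO, no G418, at 37°C. Total RNA extracted; HCV RNA copy number by multiplex Taqman QRT-PCR. EC50/EC90 by 4-parameter curve fit; EC50 is the mean of ≥2 independent runs.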

Data set [17] is described as follows: Cytotoxicity against human A549 cells treated for 8 days measured post-last dose by Celltiter-glo luminescent assay. In kind it is cell-based. In outline:
as §3

Data set [18] can be described thus: Drug metabolism in human primary hepatocytes assessed as 2a-TP formation at 10 uM after 6 to 24 hrs by LC-MS/MS analysis.
Data set [19] in a line: Cytotoxicity against human HepG2 cells treated for 8 days measured post-last dose by Celltiter-glo luminescent assay. It is filed as cell-based. In outline: as §3
Data set [20] can be described thus: Cytotoxicity against human U937 cells treated for 8 days measured post-last dose by Celltiter-glo luminescent assay. It is filed as cell-based, U-937. In outline: as §3
The nature of data set [21]: Drug metabolism in human HuH7 cells assessed as 2a-TP formation per million cells at 50 uM after 24 hrs by LC-MS/MS analysis. It is filed as ADME, cell-based. The following applies: huh-7, 24 h. In outline: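 Huh-7 cells in 6-well plates, DMEM with 10% FBS and G418, incubated with compound at 50 μM extracellular for 24 h at 37°C, 5% CO2. Washed with cold 0.9% NaCl, lysed in 70% methanol. Intracellular NTP by LC-MS/MS against cell-matrix calibrants, internal standard N6-benzoyladenine; expressed per million cells.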

Data set [22] is described as follows: Half life in human hepatocytes assessed as 2a-TP level at 50 uM treated for 24 hrs followed by compound washout by LC-MS/MS analysis. It is filed as ADME, cell-based, Hepatocyte. In outline:
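Primary human hepatocytes loaded with prodrug at 50 μM for 24 h at 37°C. Medium then replaced with blank medium; samples at 0, 3, 6, 10, 24 and 48 h. NTP by LC-MS/MS; half-life from first-order decay; n=3.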

By CC50 is commonly meant the concentration that lowers cell viability or growth by half. The term EC50 denotes the concentration giving half of the maximal effect. In the case of `CC(C)OC(=O)[C@H](C)N[P@](=O)(OC[C@@]1(F)O[C@@H](n2ccc(=O)[nH]c2=O)[C@](C)(O)[C@@H]1O)Oc1ccccc1` [ADAFOSBUVIR], the CC50 at 72 h in data set [1] is above 99000 nM. For the same compound, the Drug metabolism in data set [2] is 35.222 µM; in data set [8], 3540 pmol; in [9], 29.991 µM; in [10], “Dose-dependent effect”; in [13], 23.19 µM; in data set [18], “Metabolite_Detected”. Besides, the Drug metabolism in [21] is reported as 5695 pmol. The EC50 in the data set on Hepatitis C virus [3] is 60 nM; with Hepatitis C virus [6], 40 nM; with Hepatitis C virus [7] it was 40 nM; in the data set on Hepatitis C virus [12] it was 60 nM; in the data set on Hepatitis C virus [15], 60 nM; in the data set on Hepatitis C virus [16], 70 nM. Besides, the CC50 at 192 h was 96100 nM in data set [4]; above 100000 nM in data set [11]; above 100000 nM in data set [14]; above 100000 nM in [17]; above 100000 nM in data set [19]; above 100000 nM in data set [20]. For the same compound, the Activity in the data set with Hepatitis C virus [5] amounted to 100%.

For the compound `CC(C)OC(=O)[C@H](C)NP(=O)(OC[C@@]1(F)O[C@@H](n2ccc(=O)[nH]c2=O)[C@](C)(O)[C@@H]1O)Oc1ccccc1` (some centres undefined), in data set [1], the CC50 at 72 h was above 100000 nM. In addition, the t1/2 in [22] was found to be 30.1 h. The EC50 in the data set on Hepatitis C virus [16] was determined as 110 nM.
